In data set [1] the test system is Mus musculus. Kind of data set: Anticonvulsant activity in albino CF-1 mouse assessed as protection against maximal electroshock-induced seizures at 300 mg/kg, ip after 0.5 hrs. In kind it is functional, organism-based. Details: dose 300 mg/kg. A digest of the protocol: (§1)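 Male CF-1 mice (18–25 g), i.p. in 0.5% methyl cellulose at 30, 100 and 300 mg/kg; MES: 60 Hz, 50 mA, 0.2 s through tetracaine-primed corneal electrodes; protection = abolished hind limb tonic extension. Value given as minimum dose active in half or more of mice.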
On the technique in general: In the maximal electroshock model the usual endpoint is tonic extension of the hind limbs.

In data set [2] the test system is Mus musculus. Briefly: Neurotoxicity in albino CF-1 mouse assessed as motor impairment at 300 mg/kg, ip after 4 hrs by rotarod test. In kind it is toxicity, organism-based. Further details: dose 300 mg/kg, route intraperitoneal. To be noted: in vivo. A digest of the protocol:
(§2)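 Minimal motor impairment in male CF-1 mice by rotorod after i.p. dosing; toxic if animal falls off rotating rod 3 times within 1 min. Screen doses 30, 100, 300 mg/kg; quantitative TD50 (95% confidence interval) determined at time of peak effect.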

Data set [3] relates to Mus musculus. Briefly: Anticonvulsant activity in albino CF-1 mouse assessed as protection against maximal electroshock-induced seizures at 300 mg/kg, ip after 4 hrs. Type of data set: functional, organism-based. Details: dose 300 mg/kg. The method, boiled down: as §1
For data set [4], the system named is Mus musculus. Briefly: Neurotoxicity in albino CF-1 mouse assessed as motor impairment at 300 mg/kg, ip after 0.5 hrs by rotarod test. Type of data set: toxicity, organism-based. To be noted: in vivo. Details: dose 300 mg/kg, route intraperitoneal. A digest of the protocol:
as §2

Data set [5] deals with Mus musculus. Briefly: Anticonvulsant activity in ip dosed albino CF-1 mouse assessed as dose required to protect against subcutaneous metrazol-induced seizures after 0.5 hrs. In kind it is functional. The method, boiled down:
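Male albino CF-1 mice (18-25 g) received i.p. compound suspended in 0.5% methyl cellulose at 30, 100 and 300 mg/kg. Metrazol at a dose convulsing 97% of animals was given s.c. in the midline neck fold, and mice were observed 30 min in isolation. A clonic spasm of about 3-5 s was the end point. The value is the minimum dose protecting half or more of the mice.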

Data set [6] relates to Mus musculus. Briefly: Anticonvulsant activity in albino CF-1 mouse assessed as protection against subcutaneous metrazol-induced seizures at 300 mg/kg, ip after 4 hrs. Type of data set: functional, organism-based. Details: dose 300 mg/kg. A digest of the protocol:
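Male CF-1 mice, i.p. at 30, 100, 300 mg/kg in 0.5% methyl cellulose; metrazol dose convulsing 97% of animals injected s.c. in midline neck fold, mice isolated and watched 30 min; protected if no 3–5 s clonic spasm episode of limbs, jaws or vibrissae.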

The test system of data set [7] is Mus musculus. Briefly: Anticonvulsant activity in albino CF-1 mouse assessed as protection against maximal electroshock-induced seizures at 300 mg/kg, ip after 2 hrs. In kind it is functional, organism-based. Further details: dose 300 mg/kg. The method, boiled down:
as §1

The subject of data set [8] is Rattus norvegicus. Kind of data set: Acute toxicity in Sprague-Dawley rat assessed as motor impairment at 600 mg/kg, ip after 0.5 hrs. Further details: dose 600 mg/kg, route intraperitoneal. Conditions: in vivo. Type of data set: organism-based. The method, boiled down:
(§3)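 Male albino Sprague Dawley rats, two per dose, given test compound i.p. as a suspension in 0.5% methyl cellulose. Behaviour was closely observed and recorded over 4 h to detect acute motor impairment. Values are scored as animals toxic over animals tested at each time point.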

Data set [9] deals with Rattus norvegicus. Kind of data set: Acute toxicity in Sprague-Dawley rat assessed as motor impairment at 600 mg/kg, ip after 2 hrs. Type of data set: organism-based. Further details: dose 600 mg/kg, route intraperitoneal. Conditions: in vivo. A digest of the protocol: as §3
The test system of data set [10] is Rattus norvegicus. Briefly: Acute toxicity in Sprague-Dawley rat assessed as motor impairment at 300 mg/kg, ip after 1 hr. Type of data set: organism-based. Further details: dose 300 mg/kg, route intraperitoneal. To be noted: in vivo. The method, boiled down: as §3
Data set [11] can be described thus: Octanol-phosphate buffer partition coefficient, log P of the compound at 5 mg, after 24 hrs by UV spectroscopic analysis. In kind it is physicochemical. The method, boiled down:
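5 mg compound added to 10 mL octanol plus 10 mL phosphate buffer in stoppered tube, mechanically shaken 24 h at room temperature, then left in separating funnel 6 h to equilibrate.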

For data set [12], the system named is Rattus norvegicus. Briefly: Toxicity in Sprague-Dawley rat assessed as change in body weight at 600 mg/kg, ip measured after 24 hrs of clonus of one of the fore limbs seizure stage in protected rat. In kind it is organism-based. Details: dose 600 mg/kg, route intraperitoneal. To be noted: in vivo. A digest of the protocol:
(§4)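 Male Sprague Dawley rats (150–180 g) dosed i.p. then challenged with pilocarpine; body weight change measured 24 h after first Stage III seizure, split by protected and non-protected rats, given ± S.E.M.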

Data set [13] concerns Rattus norvegicus. Briefly: Acute toxicity in Sprague-Dawley rat assessed as motor impairment at 300 mg/kg, ip after 4 hrs. In kind it is organism-based. Details: dose 300 mg/kg, route intraperitoneal. Conditions: in vivo. A digest of the protocol: as §3
Data set [14] concerns Rattus norvegicus. Briefly: Acute toxicity in Sprague-Dawley rat assessed as motor impairment at 100 mg/kg, ip after 4 hrs. To be noted: in vivo. Details: dose 100 mg/kg, route intraperitoneal. Type of data set: organism-based. The method, boiled down:
as §3

For data set [15], the system named is Rattus norvegicus. Kind of data set: Acute toxicity in Sprague-Dawley rat assessed as motor impairment at 300 mg/kg, ip after 0.25 hrs. In kind it is organism-based. Further details: dose 300 mg/kg, route intraperitoneal. To be noted: in vivo. A digest of the protocol:
as §3

The test system of data set [16] is Rattus norvegicus. Kind of data set: Acute toxicity in Sprague-Dawley rat assessed as motor impairment at 300 mg/kg, ip after 2 hrs. Details: dose 300 mg/kg, route intraperitoneal. In kind it is organism-based. To be noted: in vivo. A digest of the protocol:
as §3

Data set [17] concerns Rattus norvegicus. Briefly: Toxicity in Sprague-Dawley rat assessed as change in body weight at 600 mg/kg, ip measured after 24 hrs of clonus of one of the fore limbs seizure stage in non-protected rat. In kind it is organism-based. Details: dose 600 mg/kg, route intraperitoneal. Conditions: in vivo. A digest of the protocol:
as §4

The test system of data set [18] is Rattus norvegicus. Kind of data set: Acute toxicity in Sprague-Dawley rat assessed as motor impairment at 100 mg/kg, ip after 1 hr. Conditions: in vivo. Type of data set: organism-based. Further details: dose 100 mg/kg, route intraperitoneal. A digest of the protocol: as §3
Data set [19] deals with Rattus norvegicus. Kind of data set: Acute toxicity in Sprague-Dawley rat assessed as motor impairment at 100 mg/kg, ip after 2 hrs. Type of data set: organism-based. Details: dose 100 mg/kg, route intraperitoneal. To be noted: in vivo. The method, boiled down:
as §3

Data set [20] concerns Rattus norvegicus. Briefly: Acute toxicity in Sprague-Dawley rat assessed as motor impairment at 600 mg/kg, ip after 1 hr. In kind it is organism-based. Details: dose 600 mg/kg, route intraperitoneal. Conditions: in vivo. A digest of the protocol:
as §3

Data set [21] has as its system Rattus norvegicus. Briefly: Acute toxicity in Sprague-Dawley rat assessed as motor impairment at 100 mg/kg, ip after 0.25 hrs. In kind it is organism-based. Details: dose 100 mg/kg, route intraperitoneal. Conditions: in vivo. A digest of the protocol:
as §3

Data set [22] relates to Rattus norvegicus. Kind of data set: Acute toxicity in Sprague-Dawley rat assessed as motor impairment at 100 mg/kg, ip after 0.5 hrs. Type of data set: organism-based. Details: dose 100 mg/kg, route intraperitoneal. To be noted: in vivo. A digest of the protocol: as §3
For data set [23], the system named is Rattus norvegicus. Kind of data set: Acute toxicity in Sprague-Dawley rat assessed as motor impairment at 600 mg/kg, ip after 0.25 hrs. In kind it is organism-based. Details: dose 600 mg/kg, route intraperitoneal. Conditions: in vivo. The method, boiled down:
as §3

In data set [24] the test system is Rattus norvegicus. Briefly: Acute toxicity in Sprague-Dawley rat assessed as motor impairment at 600 mg/kg, ip after 4 hrs. In kind it is organism-based. Details: dose 600 mg/kg, route intraperitoneal. To be noted: in vivo. A digest of the protocol: as §3
Data set [25] relates to Rattus norvegicus. Briefly: Acute toxicity in Sprague-Dawley rat assessed as motor impairment at 300 mg/kg, ip after 0.5 hrs. Type of data set: organism-based. Details: dose 300 mg/kg, route intraperitoneal. Conditions: in vivo. The method, boiled down:
as §3

Calls of active or inactive are those of the source. The calls are words filed in the database; no cut-off is given here.

These results are taken from ChEMBL document CHEMBL1667749, “Design & synthesis of N'-[substituted] pyridine-4-carbohydrazides as potential anticonvulsant agents” (Eur J Med Chem, 2011).

As to `CCCC(CCC)C(=O)[O-].[Na+]` [VALPROATE SODIUM], the outcome with Mus musculus [1], in the data set with Mus musculus [3], in the data set on Mus musculus [6] and with Mus musculus [7] was inactive. The Activity result with Mus musculus [2] was “Non-toxic”; with Mus musculus [4] it was “Non-toxic”; in the data set on Mus musculus [5], 300 mg/kg.
For orientation: logP means the decadic logarithm of the partition coefficient of the neutral form, usually between octanol and water. Lower therefore signals a more hydrophilic compound. On to `O=C1Nc2ccccc2/C1=N/NC(=O)c1ccncc1`, for which the Activity result in the data set with Rattus norvegicus [8], in the data set with Rattus norvegicus [9], with Rattus norvegicus [10], with Mus musculus [2], with Rattus norvegicus [12] and in the data set with Rattus norvegicus [13] was “Non-toxic” throughout. For the same molecule, the Activity result is recorded as “Non-toxic” in the data set on Mus musculus [4]; “Non-toxic” in the data set with Rattus norvegicus [14]; “Non-toxic” in the data set with Rattus norvegicus [15]; “Non-toxic” in the data set on Rattus norvegicus [16]; 20 g in the data set on Rattus norvegicus [17]; “Non-toxic” in the data set with Rattus norvegicus [18]. The Activity entry with Rattus norvegicus [19], with Rattus norvegicus [20], in the data set with Rattus norvegicus [21], in the data set on Rattus norvegicus [22], in the data set with Rattus norvegicus [23] and in the data set with Rattus norvegicus [24] was “Non-toxic” each time. Further, the Activity result with Rattus norvegicus [25] is listed as “Non-toxic”. This molecule also came in with a logP at 24 h in data set [11] of 1.12.
